# Paper PMC3419923 (The EMBO Journal, 2012)
# System: PepTSt
# Assay: Kinetics of proton-driven glycylsarcosine uptake in PepTSt proteoliposomes
# Format: biochemical, Streptococcus thermophilus
# Details: proton-driven proteoliposome uptake, pH 6.5
# Method in brief: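 PepTSt proteoliposomes (1:40 protein:lipid, extruded 400 nm) loaded with 20 mM KPi pH 6.50, 100 mM K acetate, 2 mM MgSO4. Diluted 1:50 into 20 mM NaPIPES […], 2 mM MgSO4, 10 μM valinomycin, giving an inside-negative potential that drives H+/peptide uptake. 3H peptide added at varying concentrations, 25°C. Quenched with ice-cold LiCl, filtered, counted, and converted to molar amounts via standard curves.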
substance,measurement,value
glycylsarcosine,"maximal rate of uptake, Vmax",631 nmol min^−1 mg^−1 PepTSt
